# KCNK3 block = human KCNK3 channel inhibition, primary screen. CHO-KCNK3 thallium flux, FluxOR fluorescence; active compounds read low. B-score at 10 µM. 0.84% of 340,000 active. AID 602410;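 active means B-score under library mean minus 4 SD, starting fluorescence ratio at most library mean plus 5 SD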;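 further: more negative B-score means stronger inhibition of thallium flux through KCNK3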
# KCNQ1 act = human KCNQ1 channel potentiation or activation. B-score at 10 µM. AID 2648. CHO-K1 KCNQ1, thallium flux FluxOR fluorescence; active compounds read high. 0.35% of 310,000 active;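 active means fluorescence ratio B-score, a plate-corrected score, at least three library SD, with initial intensity B-score within 5 SD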
#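 Schedule – 37 °C overnight plating, 90-min dark dye load, 20-min compound pretreatment · System – stable KCNQ1 CHO-K1 line · Probe or stimulus – thallium- and potassium-containing depolarizing buffer · Measured by – kinetic FluxOR fluorescence, 10 s baseline plus 110 s post-stimulus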
# Kir21 block = blocks the mouse Kir2.1 inward-rectifier potassium channel; AID 1672; HEK293-Kir2.1, FluxOR thallium flux fluorescence; active compounds read low; P35561; B-score at 10 µM; 0.85% of 310,000 active;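 active means fluorescence ratio B-score at or below minus 3 SD of library scores, with starting-brightness B-score within 2 SD, cut at about -4.2 in these data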;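 further: channel flux triggered by added potassium and thallium sulfate stimulus; B-score of peak minus minimum fluorescence over baseline after thallium stimulus; more negative B-score means stronger Kir2.1 block with less thallium influx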
# Target sequence (P35561 whole entry, looked up): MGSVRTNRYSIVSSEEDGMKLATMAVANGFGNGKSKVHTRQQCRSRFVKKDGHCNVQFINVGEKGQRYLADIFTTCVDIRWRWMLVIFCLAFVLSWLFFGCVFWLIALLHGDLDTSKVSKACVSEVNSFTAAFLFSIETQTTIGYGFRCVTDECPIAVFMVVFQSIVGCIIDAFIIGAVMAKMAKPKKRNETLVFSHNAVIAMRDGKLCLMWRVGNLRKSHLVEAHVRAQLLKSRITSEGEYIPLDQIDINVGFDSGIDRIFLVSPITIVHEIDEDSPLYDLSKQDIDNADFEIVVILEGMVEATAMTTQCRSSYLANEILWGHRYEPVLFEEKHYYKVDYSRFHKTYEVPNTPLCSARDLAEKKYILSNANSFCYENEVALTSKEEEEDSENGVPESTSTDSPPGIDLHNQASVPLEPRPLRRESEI
# hERG protect = hERG (human) protection from proarrhythmic block; Q12809; CHO-hERG, FluxOR thallium flux, dofetilide IC70 present; activation (rescue from dofetilide block), less the hit threshold, % at 10 µM; 0.51% of 310,000 active; AID 1511;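 active means activation above the mean of controls blocked by dofetilide plus 5 SD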;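 further: thallium influx through hERG after potassium depolarization seen as dye fluorescence rise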
# KCNK9 inh = blocks the human KCNK9 two-pore domain potassium channel | B-score at 10 µM | 1.2% of 310,000 active | HEK293 KCNK9, FluxOR thallium flux fluorescence; active compounds read low | AID 488922;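 active means ratio B-score over 3 SD below the library mean, with starting fluorescence within 5 SD of its mean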;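 further: negative B-score means less thallium flux so channel inhibition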
# KCNQ1 inh = inhibitors of human KCNQ1 potassium channel; P51787; CHO-K1 KCNQ1, FluxOR thallium flux fluorescence; active compounds read high; B-score at 10 µM; 1.3% of 310,000 active;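 active means compounds whose thallium flux B-score, printed positive for inhibition, exceeds three library SD while starting fluorescence stays within three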;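 further: channel opened by potassium depolarization with thallium stimulus after 20 min compound exposure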
# KCNK9 inh conf = confirmation of human KCNK9 potassium channel inhibitors; shares compounds with KCNK9 inh; HEK293 KCNK9 cells, FluxOR thallium flux fluorescence; inhibition, % at 10 µM; 43% of 4,900 active; AID 492992;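 active means thallium signal inhibited by more than 5 SD of the compound-free buffer control wells, on both duplicate plates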;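 further: 0% = assay buffer control wells without compound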
# Kir21 sel = selectivity of KCNK9 modulators against mouse Kir2.1. shares compounds with KCNK9 inh. Kir2.1 cells, FluxOR thallium flux fluorescence. inhibition, % at 10 µM. 4% of 4,900 active. AID 492993;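 active means thallium signal drop more than 5 SD beyond the mean of the no-compound control wells, seen in both duplicate plates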;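 further: signal is fluorescence rise after thallium addition divided by baseline fluorescence; plate controls were assay buffer only for no effect and full block by chlorpromazine control for full effect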
# HEK293 Tl ctr = second counter-screen for KCNK9 modulators: effect in non-induced cells; 40% of 4,900 active; inhibition, % at 10 µM; AID 492997; shares compounds with KCNK9 inh; non-induced KCNK9-HEK293, FluxOR thallium flux;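 active means thallium signal drop beyond 5 SD of the untreated control mean, on both duplicate plates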;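 further: plate controls were buffer only IC0 wells for no effect and SID17386958 at its maximal inhibitory level for full effect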
# * hit, by the source's call; i = inactive; · = no result given. An excerpt weighted towards active compounds, which were near 3.7% of everything screened.
SMILES,KCNK3 block,KCNQ1 act,Kir21 block,hERG protect,KCNK9 inh,KCNQ1 inh,KCNK9 inh conf,Kir21 sel,HEK293 Tl ctr
COc1cc(OC)c2ccc(=O)oc2c1C(CCN1CCN(c2ccccc2)CC1)c1ccc(N(C)C)cc1 (stereo not given),i,i,1.23,-13.7,i,i,i,i,i
Cc1ccc(Cl)c(OC(=O)C2CSC3(C)CCC(=O)N23)c1 (stereo not given),i,i,-0.69,-14.6,i,i,·,·,·
CC(OC(=O)C1CCN(c2ccc(C(F)(F)F)cn2)CC1)C(=O)NC1CCCCC1C (stereo not given),i,·,·,·,·,·,·,·,·
O=C(/C=C/c1ccccc1)NC(NC(=S)Nc1cc(Cl)ccc1Cl)C(Cl)(Cl)Cl (stereo not given),i,i,1.08,-10.8,i,11*,i,i,i
O=C(NCc1ccncc1)Nc1cccc(Cl)c1,i,i,1.04,-3.7,i,i,·,·,·
CC(C)(C)n1nnnc1C(c1cccnc1)N(Cc1ccccc1)Cc1cccs1 (stereo not given),i,i,0.2,-8.4,-12.7*,i,45.5%*,i,52.5%*
COc1ccc(C(C)=O)cc1COC(=O)C(CO)NS(=O)(=O)c1ccc(Br)cc1 (stereo not given),i,i,2.71,-11.8,i,i,·,·,·
COc1cccc(-c2noc(CCC(=O)NCC3CCCO3)n2)c1 (stereo not given),i,i,0.53,-13.0,i,i,·,·,·
COc1cc(CN(C)CC2CCCN(CCc3cccc(C(F)(F)F)c3)C2)ccc1O (stereo not given),i,i,-1.2,-6.6,i,i,·,·,·
O=C(Nc1ccccc1)O[C@@H]1C[C@H]2CCCC(=O)N3CC[C@@H](C1)[C@@H]23,i,·,·,·,·,·,·,·,·
O=C(CN1CCN(c2cccc(C(F)(F)F)c2)CC1)Nc1cccc(C(F)(F)F)c1,i,i,-0.4,-17.1,i,9*,i,i,i
Cc1ccc(CC2(c3ccccc3)NC(=O)NC2=O)cc1 (stereo not given),i,·,·,·,·,·,·,·,·
CCOc1ccc2nc(SCC(=O)NNC(=O)c3ccco3)c(C)cc2c1,i,i,-0.28,0.7,i,i,·,·,·
CSc1ccc(CN(C)C(=O)c2cccc(S(=O)(=O)N3CCN(Cc4ccccc4)CC3)c2)cc1,i,i,-1.64,-14.5,i,9*,i,i,i
O=C(OCc1ccc(Cl)cc1)c1ccccc1C(=O)c1ccccc1,i,i,-2.66,-9.4,-11.9*,i,52.5%*,33.5%*,49.0%*
COc1ccc(CCNC(=O)c2ccc3c(=O)n4c(nc3c2)CCC4)cc1OC,i,·,·,·,·,·,·,·,·
CCN(CC)S(=O)(=O)c1cccc(-c2nnc(SCCOc3ccccc3C)o2)c1,i,i,0.69,-14.9,i,i,i,i,i
C/C(=N\Nc1ncc(Cl)cc1Cl)c1ccccn1,i,i,-2.81,-29.3,-10.4*,11*,49.5%*,i,36.0%*
Cc1cccc(N2CCN(CC(=O)NCc3ccc(Cl)cc3)CC2)c1C,i,i,0.21,-14.5,i,i,i,i,i
CCCn1nc(NC(=O)c2cccs2)c2cc3cc(OC)ccc3nc21,i,i,0.32,-5.2,-10.4*,i,i,i,i
CC(C)COc1ccc(-c2nnc(-c3ccco3)o2)cc1,i,i,0.03,-3.7,i,i,·,·,·
C/C(=N\Nc1ccc(Cl)c(C(=O)O)c1)c1ccccn1,i,i,-0.01,-10.1,i,i,·,·,·
FC(F)(F)c1cccc(OCCN2CCN(Cc3ccccc3)CC2)c1,i,i,-1.13,-5.7,i,i,i,i,i
CC(=O)N1c2ccc3ccccc3c2C(C)CC12CCCCC2 (stereo not given),i,i,-0.91,-14.9,-11.9*,i,67.5%*,i,48.0%*
CCOc1ccccc1C(=O)Nc1cc(Cl)ccc1O,i,i,1.97,-11.9,-11.8*,i,52.5%*,i,36.0%*
SMILES,KCNK3 block,KCNQ1 act,Kir21 block,hERG protect,KCNK9 inh,KCNQ1 inh,KCNK9 inh conf,Kir21 sel,HEK293 Tl ctr
Cc1cc(C)n2nc(C(=O)OCC(=O)N(CC(C)C)C3CCS(=O)(=O)C3)nc2n1 (stereo not given),i,·,·,·,·,·,·,·,·
Cc1ccc2c(c1)N(C(=O)CCC(=O)N1CCC(C(N)=O)CC1)CCO2,i,i,-0.01,-4.4,i,i,·,·,·
Cc1ccccc1C(=O)N1CCC(C(=O)Nc2ccccn2)CC1,i,i,0.71,-8.5,i,i,·,·,·
O=C(NCc1cccnc1)c1cc(Sc2cccc(Cl)c2)nc2ccccc12,i,i,-1.97,-9.2,-8.21*,i,35.5%*,i,i
CCOC(=O)NC(=O)c1cn(Nc2ccccc2C(F)(F)F)c(=O)[nH]c1=O,i,i,0.1,-11.4,i,i,·,·,·
Cc1ccc(NCc2nnc(SCc3ccc(C#N)cc3)n2Cc2ccco2)c(C)c1,i,i,0.34,-15.4,-18.9*,i,66.5%*,i,36.5%*
O=C(CC(=O)c1ccccc1)Nc1ccc(Cl)cc1,i,i,1.7,-3.6,i,i,·,·,·
Fc1cccc(Cl)c1Cc1noc(/C=C/c2ccccc2)n1,i,i,0.08,0.7,i,i,i,i,i
CCSC1OC(C(COC(C)=O)OC(C)=O)C(OC(C)=O)C1NC(C)=S (stereo not given),i,·,·,·,·,·,·,·,·
O=C(O)C1=C[C@@H](C2CCCCC2)C[C@@H](OCc2ccc(CO)cc2)O1,i,i,0.15,-5.1,i,i,·,·,·
COc1ccc(C(=O)NCc2nnc(SCC(=O)N3CCCc4ccccc43)o2)cc1OC,i,i,1.25,-12.7,i,i,·,·,·
CCOc1ccc(N(CC(=O)NC2CCCCC2)C(=O)CCC(=O)Nc2cc(C)ccn2)cc1,i,i,0.79,-6.6,i,i,·,·,·
Cc1cccc(CCN(CC(=O)NCc2ccc(F)cc2)C(=O)c2csnn2)c1,i,i,-0.18,-7.1,i,i,·,·,·
CCCN(Cc1ccccc1)C(=S)Nc1ccc(F)cc1,i,i,-0.02,-13.8,i,i,·,·,·

# Screening results deposited in PubChem by Johns Hopkins Ion Channel Center.
